This passage reports inhibition, IC50 and Activity results from ChEMBL document CHEMBL4382240, “Discovery of novel 2,5-dihydroxyterephthalamide derivatives as multifunctional agents for the treatment of Alzheimer's disease” (Bioorg Med Chem, 2018).

The target of series [1] is T1, Amyloid-beta precursor protein (Homo sapiens, UniProt P05067). Description: Inhibition of human amyloid beta (1 to 42) self-induced aggregation at 25 uM after 24 hrs by Thioflavin T based fluorometric assay relative to control. Put shortly:
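Aβ1-42 (25 µM final) incubated with compound (25 µM final) in 50 mM phosphate buffer, pH 7.4, for 24 h at 37 °C under a sealing film. ThT (5 µM) in 50 mM glycine-NaOH, pH 8.5, then added and fluorescence measured. Triplicate; mean ± SD of three independent experiments.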

In the next series the target is T2, Acetylcholinesterase (Rattus norvegicus, UniProt P37136).
T2 sequence (P37136 whole entry): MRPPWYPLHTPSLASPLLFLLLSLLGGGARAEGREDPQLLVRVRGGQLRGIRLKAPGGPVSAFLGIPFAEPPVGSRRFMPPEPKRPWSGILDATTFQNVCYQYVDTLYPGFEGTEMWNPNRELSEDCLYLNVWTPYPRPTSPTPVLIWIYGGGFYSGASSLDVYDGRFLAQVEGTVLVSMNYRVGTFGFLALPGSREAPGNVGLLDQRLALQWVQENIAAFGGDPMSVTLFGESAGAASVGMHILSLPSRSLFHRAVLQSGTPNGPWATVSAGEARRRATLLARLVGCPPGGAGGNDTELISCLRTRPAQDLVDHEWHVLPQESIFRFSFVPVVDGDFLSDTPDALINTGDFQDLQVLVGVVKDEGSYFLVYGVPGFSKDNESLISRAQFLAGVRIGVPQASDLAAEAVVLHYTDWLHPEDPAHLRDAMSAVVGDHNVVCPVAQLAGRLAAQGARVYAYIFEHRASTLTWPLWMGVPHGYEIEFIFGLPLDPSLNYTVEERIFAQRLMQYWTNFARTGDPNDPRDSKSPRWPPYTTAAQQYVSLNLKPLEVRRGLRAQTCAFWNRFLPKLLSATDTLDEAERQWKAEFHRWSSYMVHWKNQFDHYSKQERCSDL
Description: Inhibition of rat cortex AChE using acetylthiocholine iodide as substrate after 15 mins by Ellman's method. A general note: In Ellman's method for cholinesterases, released thiocholine reacts with DTNB.

The nature of series [2]: Metal chelating activity assessed as compound-Zn2+ complex formation at 37.5 uM after 30 mins by UV spectrometry method. Put shortly:
(§1)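 Compound and metal salt (CuCl2, ZnCl2, FeSO4 or AlCl3), each 37.5 µM final in methanol, incubated 30 min at room temperature. UV-vis spectra recorded from 200 to 600 nm and compared with the compound alone.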

The nature of series [3]: Anti-inflammatory activity in […] cells assessed as inhibition of LPS-stimulated TNFalpha release at 10 uM preincubated for 30 mins followed by LPS stimulation and measured after 24 hrs by ELISA relative to control. The class given is functional. To be noted: BV-2. The essentials:
(§2)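 Confluent BV-2 cells in DMEM preincubated 30 min with compound, tested over 0.5–10 µM, then stimulated with LPS (1.0 µg/mL) for 24 h. Released TNF-α measured by ELISA following kit instructions. Triplicate wells; mean ± SD of three independent experiments.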
(In general: An ELISA detects its analyte on a solid surface through an enzyme-linked reagent.)

Series [4] in a line: Anti-inflammatory activity in […] cells assessed as inhibition of LPS-stimulated NO release at 2.5 uM preincubated for 30 mins followed by LPS stimulation and measured after 24 hrs by Griess reagent based assay relative to control. The class given is functional. To be noted: BV-2. The essentials: (§3)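 BV-2 cells cultured 24 h in DMEM (10% FBS, glutamine, pyruvate, pen/strep) at 37 °C, 5% CO2. Compound (DMSO stock diluted in PBS) added 30 min before LPS (1.0 µg/mL), then 24 h. Nitrite in supernatant measured by Griess reagent for 10 min at room temperature, A540, against a NaNO2 standard curve. Triplicate wells; mean ± SD of three independent experiments.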
(The Griess reaction detects nitrite, a stable product of nitric oxide.)

The nature of series [5]: Antioxidant activity assessed as trolox equivalent of APPH-induced radical scavenging activity at 5 uM preincubated for 15 mins followed by AAPH addition measured every minute for 90 mins by ORAC fluorescein assay. The class given is functional. The essentials: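 ORAC-FL in 75 mM phosphate buffer, pH 7.4. Fluorescein (150 nM final) and sample (tested at 1–10 µM) incubated 15 min at 37 °C. AAPH (12 mM final) then added, and fluorescence (ex 485/em 535 nm) read every minute for 90 min. Trolox standard 1–8 µM; result expressed as µM Trolox equivalent per µM compound. Duplicate wells; three independent experiments.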

A short description of series [6]: Anti-inflammatory activity in […] cells assessed as inhibition of LPS-stimulated NO release at 10 uM preincubated for 30 mins followed by LPS stimulation and measured after 24 hrs by Griess reagent based assay relative to control. In kind it is functional. To be noted: BV-2. Put shortly: as §3
For series [7], the species on record is Homo sapiens. The experiment in a line: Anti-inflammatory activity in […] cells assessed as inhibition of LPS-stimulated TNFalpha release preincubated for 30 mins followed by LPS stimulation and measured after 24 hrs by ELISA. The class given is functional, cell-based. Put shortly:
as §2

The species entered for series [8] is Homo sapiens. Description: Anti-inflammatory activity in […] cells assessed as inhibition of LPS-stimulated TNFalpha release at 0.5 uM preincubated for 30 mins followed by LPS stimulation and measured after 24 hrs by ELISA. In kind it is functional, cell-based. The essentials: as §2
Series [9] is described as follows: Metal chelating activity assessed as compound-Al3+ complex formation at 37.5 uM after 30 mins by UV spectrometry method. The essentials:
as §1

A short description of series [10]: Cytotoxicity against […] cells assessed as decrease in cell viability up to 10 uM measured after 24 hrs by MTT assay. In kind it is cell-based. Put shortly: (§4)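 BV-2 cells grown 24 h, then treated with compound (0.5, 2.5, 10.0 µM) for 30 min, with or without LPS (1.0 µg/mL), for a further 24 h. MTT (5 mg/mL) added for 4 h, formazan dissolved in DMSO, A490 read. Viability given as percent of untreated cells. Triplicate wells; three independent experiments.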

Series [11] in a line: Cytotoxicity against […] cells assessed as decrease in cell viability up to 10 uM preincubated for 30 mins followed by LPS stimulation and measured after 24 hrs by MTT assay. In kind it is cell-based. Put shortly: as §4
The nature of series [12]: Anti-inflammatory activity in […] cells assessed as inhibition of LPS-stimulated TNFalpha release at 2.5 uM preincubated for 30 mins followed by LPS stimulation and measured after 24 hrs by ELISA relative to control. The class given is functional. To be noted: BV-2. The essentials:
as §2

The target of series [13] is Acetylcholinesterase (Electrophorus electricus) (UniProt O42275). The experiment in a line: Mixed-type inhibition of electric eel AChE at 2.5 to 10 uM preincubated for 15 mins followed by varying levels of acetylthiocholine iodide substrate addition by Lineweaver-Burk plot analysis.
Acetylcholinesterase (Electrophorus electricus), sequence (O42275 24-633 limits assumed): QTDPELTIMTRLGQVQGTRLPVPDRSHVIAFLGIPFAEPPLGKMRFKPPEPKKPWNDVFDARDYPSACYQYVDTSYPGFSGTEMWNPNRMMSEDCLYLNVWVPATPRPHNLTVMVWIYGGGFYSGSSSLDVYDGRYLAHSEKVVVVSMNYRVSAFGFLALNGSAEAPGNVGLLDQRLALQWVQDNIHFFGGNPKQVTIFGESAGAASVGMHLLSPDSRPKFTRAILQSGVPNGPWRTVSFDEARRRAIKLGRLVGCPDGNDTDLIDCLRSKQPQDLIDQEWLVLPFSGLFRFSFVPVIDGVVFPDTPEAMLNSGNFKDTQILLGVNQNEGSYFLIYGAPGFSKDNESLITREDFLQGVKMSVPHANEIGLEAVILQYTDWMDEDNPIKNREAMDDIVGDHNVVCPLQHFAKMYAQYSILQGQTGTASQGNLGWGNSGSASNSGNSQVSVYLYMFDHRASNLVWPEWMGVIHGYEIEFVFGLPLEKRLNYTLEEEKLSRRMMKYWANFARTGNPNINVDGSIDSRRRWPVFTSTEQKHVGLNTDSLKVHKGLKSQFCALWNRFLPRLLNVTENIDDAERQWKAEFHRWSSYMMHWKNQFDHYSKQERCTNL
The next series has as its target Butyrylcholinesterase (Rattus norvegicus, UniProt Q9JKC1). Description: Inhibition of rat serum BuChE using butyrylthiocholine iodide as substrate after 15 mins by Ellman's method. In kind it is ADME.
Series [14] addresses T1, Amyloid-beta precursor protein. Description: Disaggregation of self-induced preformed fibrils of human amyloid beta (1 to 42) at 25 uM after 24 hrs by Thioflavin T based fluorometric assay relative to control. The essentials: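 Aβ1-42 diluted in HEPES buffer (20 mM, pH 6.6, 150 mM NaCl) and pre-aggregated 24 h at 37 °C. Compound (25 µM) then added for another 24 h at 37 °C on a sealed plate. Remaining fibrils read by ThT fluorescence in glycine-NaOH, pH 8.5. Triplicate; three independent experiments.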

pIC50: −log10 of the molar value. Activity calls are given as the source filed them. The calls are words filed in the database; no cut-off is given here.

T1 sequence (P05067 whole entry): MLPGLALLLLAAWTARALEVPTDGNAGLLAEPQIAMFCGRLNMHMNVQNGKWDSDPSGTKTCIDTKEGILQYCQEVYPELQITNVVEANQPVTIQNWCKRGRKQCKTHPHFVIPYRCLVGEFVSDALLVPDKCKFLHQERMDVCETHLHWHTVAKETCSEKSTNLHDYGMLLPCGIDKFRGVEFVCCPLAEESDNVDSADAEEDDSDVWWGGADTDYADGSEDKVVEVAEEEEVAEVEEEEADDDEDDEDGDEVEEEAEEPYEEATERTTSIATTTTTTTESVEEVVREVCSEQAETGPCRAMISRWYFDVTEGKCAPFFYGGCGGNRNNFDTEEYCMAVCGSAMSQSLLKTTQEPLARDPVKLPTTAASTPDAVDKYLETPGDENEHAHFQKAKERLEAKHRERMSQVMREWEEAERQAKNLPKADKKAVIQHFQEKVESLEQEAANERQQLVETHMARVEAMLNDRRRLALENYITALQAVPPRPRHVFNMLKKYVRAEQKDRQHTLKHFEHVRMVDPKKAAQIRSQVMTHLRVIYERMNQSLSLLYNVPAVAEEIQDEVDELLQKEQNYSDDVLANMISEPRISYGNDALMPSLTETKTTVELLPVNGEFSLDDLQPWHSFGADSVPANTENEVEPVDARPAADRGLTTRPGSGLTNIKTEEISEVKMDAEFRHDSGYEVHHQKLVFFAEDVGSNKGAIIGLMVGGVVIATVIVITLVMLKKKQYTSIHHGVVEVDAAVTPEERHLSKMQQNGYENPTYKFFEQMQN
Butyrylcholinesterase, sequence (Q9JKC1 whole entry): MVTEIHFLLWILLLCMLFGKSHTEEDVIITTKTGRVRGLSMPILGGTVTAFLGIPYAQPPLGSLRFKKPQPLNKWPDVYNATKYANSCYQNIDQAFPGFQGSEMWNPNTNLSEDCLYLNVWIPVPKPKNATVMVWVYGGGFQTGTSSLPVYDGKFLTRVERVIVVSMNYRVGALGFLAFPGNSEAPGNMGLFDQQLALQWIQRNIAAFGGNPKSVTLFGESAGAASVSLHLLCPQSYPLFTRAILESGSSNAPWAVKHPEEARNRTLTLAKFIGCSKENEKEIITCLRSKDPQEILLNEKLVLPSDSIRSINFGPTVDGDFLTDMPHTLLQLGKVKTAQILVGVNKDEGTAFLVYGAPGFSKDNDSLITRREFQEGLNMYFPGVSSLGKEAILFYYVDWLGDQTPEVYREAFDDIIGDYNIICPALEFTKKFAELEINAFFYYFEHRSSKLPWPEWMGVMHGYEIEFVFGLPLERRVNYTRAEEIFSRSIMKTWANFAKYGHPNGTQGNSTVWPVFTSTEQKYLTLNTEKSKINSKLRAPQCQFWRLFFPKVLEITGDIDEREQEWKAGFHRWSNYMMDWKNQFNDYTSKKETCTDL

Usually inhibition stands for the percentage by which the read-out fell short of the control. For orientation: pIC50 means −log10 of the IC50, conventionally taken in molar units. Regarding `CCN(CCCCNC(=O)c1cc(O)c(C(=O)NCCCCN(CC)Cc2ccccc2OC)cc1O)Cc1ccccc1OC`, the results for the inhibition (in [1]; in the series listed under Homo sapiens [7]) were 96.2% and “Dose-dependent effect”, respectively. For the same molecule, the figures for the pIC50 against Acetylcholinesterase and at Butyrylcholinesterase were 6.25 and less than 4.00, respectively. For the same molecule, the result in series [2] was inactive. In addition, the results for the inhibition at 10 µM in [3] and in series [6] were 55.3% and 58.3%, respectively. Moreover, the inhibition at 2.5 µM in series [4] is 30%; in series [12], 37.1%. Besides, the Activity in series [5] was 0.97 equiv; in [10], “Non-Toxic”; in [11], “Non-Toxic”; in [14], 75.2%. Also, in the series filed under Homo sapiens [8], the inhibition entry was “inactive”. Moreover, the outcome in [9] was Active. Besides, in [13], the inhibition entry is “Active”.
